Like-named read-outs stand apart in the source and are kept apart here.
Tests used:
[1] = test system: DU-145 prostate cancer cells; assay: Trypan blue exclusion cell viability assay; assay type: cell-based, human; conditions: for EC100: read-out: EC100 values in DU-145 cells, trypan blue exclusion, 72 h, mean ± SEM
Summary of the method: (§1)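 Seeding 24 h ahead was DU-145 at 6,000 cells/well in DMEM and PC-3 at 6,500 cells/well in RPMI-1640, both with 10% FBS and 1% penicillin/streptomycin. Compounds were added from DMSO stocks (0.2% final DMSO) for 72 h, in quadruplicate. Cells were trypsinized, washed in calcium-free PBS, resuspended in PBS and counted by automated trypan blue exclusion. EC50 came from ≥6 concentrations bracketing a preliminary estimate; 3 independent experiments.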

[2] = test system: PC-3 prostate cancer cells; assay: Trypan blue exclusion cell viability assay; assay type: cell-based, human; conditions: for EC100: read-out: EC100 values in PC-3 cells, trypan blue exclusion, 72 h, mean ± SEM
Summary of the method: as §1

[3] = Trypan blue exclusion cell viability assay on normal cells, 72 h; assay type: cell-based, human; conditions: human, HIFF (human infant foreskin fibroblasts)
Summary of the method: (§2)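 HIFF fibroblasts (infant foreskin, donor-consented) were kept in DMEM with 10% FBS and 1% penicillin/streptomycin at 37°C and 5% CO2, seeded at 6,000 cells/well 24 h ahead. Cells were treated for 72 h at 50 μM or at single lower concentrations (0.2% final DMSO), in quadruplicate. Cells were trypsinized, washed in calcium-free PBS, resuspended in PBS, and viability was scored by automated trypan blue exclusion.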

[4] = test system: DU-145 prostate cancer cells; assay: Alamar Blue cell viability assay; assay type: cell-based; conditions: Homo sapiens, DU-145, read-out: EC50 value in Alamar Blue
Summary of the method: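 DU-145 cells were grown in DMEM with 10% FBS and 1% penicillin/streptomycin at 37°C and 5% CO2, then seeded at 6,000 cells/well 24 h before treatment. Compounds were added from DMSO stocks to 0.2% final DMSO for 72 h, in quadruplicate. After PBS wash, wells got Alamar Blue for 6 h; fluorescence ex 530/em 590 nm. EC50 fitted from ≥6 concentrations.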

[5] = test system: DU-145 prostate cancer cells; assay: Crystal violet cell viability assay; assay type: cell-based, human; conditions: crystal violet staining, even at non-cytotoxic concentrations
Summary of the method: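 DU-145 cells were seeded at 6,000 cells/well in DMEM/10% FBS 24 h ahead and exposed to compound for 72 h (0.2% final DMSO), in quadruplicate. Cells were fixed in 4% formaldehyde at 4°C for 30 min, washed with MeOH:AcOH 3:1, then 80% MeOH, and stained with 0.1% crystal violet for 1 h at room temperature. Stain was dissolved in 10% AcOH; A570 read against untreated control.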

[6] = test system: HIFF (human infant foreskin fibroblasts) normal cells; assay: Trypan blue exclusion cell viability assay on normal cells, 72 h; assay type: cell-based; conditions: 50 μM flavonol, mean ± SEM
Summary of the method: as §2

B12 cells = conditions: 3 h incubation, ref 70 (Liu et al); cited from earlier work
[7] = Homo sapiens, DU-145, 72 h, read-out: EC50 values in DU-145 cells, trypan blue exclusion, 72 h, mean ± SEM
[8] = Homo sapiens, DU-145, read-out: EC100 - EC50 values in DU-145 cells, difference between EC100 and EC50, mean ± SEM
[9] = Homo sapiens, PC-3, 72 h, read-out: EC50 values in PC-3 cells, trypan blue exclusion, 72 h, mean ± SEM
[10] = read-out: EC100 - EC50 values in PC-3 cells, difference between EC100 and EC50, mean ± SEM
[11] = Homo sapiens, PC-3, read-out: EC100 - EC50 values in PC-3 cells, difference between EC100 and EC50, mean ± SEM
[12] = read-out: EC100 - EC50 values in DU-145 cells, difference between EC100 and EC50, mean ± SEM
[13] = read-out: EC50 values in DU-145 cells, trypan blue exclusion, 72 h, mean ± SEM

| Compound | EC50 [1, 7] | EC50 [1, 8] | EC50 [2, 9] | EC50 [2, 10] | EC50 [2, 11] | EC50 [1, 12] | EC50 [1, 13] | EC50 [4] | EC50 ([2]; read-out: EC50 values in PC-3 cells, trypan blue exclusion, 72 h, mean ± SEM) | viability at 72 h, 50 μM [3] | EC100 ([1]; Homo sapiens, DU-145, 72 h) | EC100 ([2]; Homo sapiens, PC-3, 72 h) | maximum achievable cell viability compared to the control [5] | % Viability of HIFF (50 μM) [6] | MTT reduced more than the control (B12 cells) |
| --- | --- | --- | --- | --- | --- | --- | --- | --- | --- | --- | --- | --- | --- | --- | --- |
| COc1ccc(-c2oc3cc(O)cc(O)c3c(=O)c2O)cc1 [Kaempferide, reference compound] | 19.8 µM |  | 14.9 ± 0.78 µM |  | 19.3 ± 2.1 µM | 19.4 ± 2.02 µM | 19.8 ± 0.5 µM | 30.1 µM |  | 52.2 ± 1.17% | 39.2 ± 0.87 µM | 34.2 ± 1.66 µM | < 50% |  |  |
| O=c1c(O)c(-c2ccc(O)cc2)oc2cc(O)cc(O)c12 [Kaempferol, reference compound] | 38.4 ± 1.94 µM |  | 33.3 ± 2.96 µM |  | 24.3 ± 4.63 µM | 36 ± 2.02 µM |  |  |  | 73.8 ± 1.38% | 74.4 ± 0.83 µM | 57.6 ± 6.4 µM |  |  |  |
| O=c1c(O)c(-c2ccc(O)c(O)c2)oc2cc(O)cc(O)c12 [Quercetin, reference compound] | 39.1 µM |  | 32.9 µM | 44.3 ± 4.29 µM |  | 46.3 ± 8.55 µM | 39.1 ± 2.87 µM | 55.1 µM | 32.9 ± 4.1 µM | 84.5 ± 2.21% | 85.4 ± 6.11 µM | 77.1 ± 3.4 µM |  | least inhibitory |  |
| O=c1c(-c2ccc(O)cc2)coc2cc(O)cc(O)c12 [genistein] |  |  |  |  |  |  |  |  |  |  |  |  |  |  | 60% |

Now from value to compound, other results behind:

| EC50 [1, 7] | EC50 [1, 8] | EC50 [2, 9] | EC50 [2, 10] | EC50 [2, 11] | EC50 [1, 12] | EC50 [1, 13] | EC50 [4] | EC50 ([2]; read-out: EC50 values in PC-3 cells, trypan blue exclusion, 72 h, mean ± SEM) | Compound | viability at 72 h, 50 μM [3] | EC100 ([1]; Homo sapiens, DU-145, 72 h) | EC100 ([2]; Homo sapiens, PC-3, 72 h) | maximum achievable cell viability compared to the control [5] | % Viability of HIFF (50 μM) [6] | MTT reduced more than the control (B12 cells) |
| --- | --- | --- | --- | --- | --- | --- | --- | --- | --- | --- | --- | --- | --- | --- | --- |
| 14.8 ± 0.71 µM | 5.62 ± 5.5 µM | 9.31 ± 0.58 µM | 8.55 ± 2.06 µM |  |  |  |  |  | O=C(c1ccccc1)c1cccc(-c2oc3cc(O)cc(O)c3c(=O)c2O)c1 [5a, 2-(3-Benzoylphenyl)-3,5,7-trihydroxy-4H-chromen-4-one] | 34.8 ± 0.2% |  |  |  |  |  |
| 16.6 ± 0.7 µM | 24.4 ± 1.1 µM | 9.97 ± 0.36 µM |  | 12.3 ± 0.99 µM |  |  |  |  | O=C(c1ccccc1)c1ccc(-c2oc3cc(O)cc(O)c3c(=O)c2O)cc1 [5b, 2-(4-Benzoylphenyl)-3,5,7-trihydroxy-4H-chromen-4-one] | 32.3 ± 2.92% | 41 ± 2.18 µM | 22.3 ± 0.91 µM |  |  |  |
| 14.5 ± 1.02 µM | 10.1 ± 0.84 µM | 10.5 ± 0.72 µM | 9 ± 1.06 µM |  |  |  |  |  | O=c1c(O)c(-c2cccc(I)c2)oc2cc(O)cc(O)c12 [5c, 3,5,7-Trihydroxy-2-(3-iodophenyl)-4H-chromen-4-one] | 46.8 ± 2.48% |  |  |  |  |  |
| 7.51 ± 0.27 µM | 2.33 ± 2.05 µM | 4.13 ± 0.16 µM | 6.21 ± 0.59 µM |  |  |  |  |  | O=c1c(O)c(-c2ccc(I)cc2)oc2cc(O)cc(O)c12 [5d, 3,5,7-Trihydroxy-2-(4-iodophenyl)-4H-chromen-4-one] | 34.8 ± 0.99% |  |  |  |  |  |
| 14.3 ± 0.53 µM |  | 9.89 ± 1.24 µM |  | 10.5 ± 3.29 µM | 9.45 ± 1.89 µM |  |  |  | Cc1ccc(-c2oc3cc(O)cc(O)c3c(=O)c2O)cc1 [5e, 3,5,7-Trihydroxy-2-(p-tolyl)-4H-chromen-4-one] | 37.5 ± 2.27% |  |  |  |  |  |
| 25.9 ± 0.59 µM |  | 17.1 ± 1.29 µM |  | 26.8 ± 5.31 µM | 20.5 ± 0.46 µM |  |  |  | O=c1c(O)c(-c2ccccc2)oc2cc(O)cc(O)c12 [5f, Galangin, reference compound] | 48 ± 1.38% | 46.4 ± 3.92 µM | 43.9 ± 4.14 µM |  |  |  |
| 6.33 ± 0.58 µM | 11.7 ± 1.11 µM | 6.35 ± 0.26 µM | 4.98 ± 1.54 µM |  |  |  |  |  | O=c1c(O)c(-c2cccc(-c3ccccc3)c2)oc2cc(O)cc(O)c12 [8c, 2-[(1,1′-Biphenyl)-3-yl]-3,5,7-trihydroxy-4H-chromen-4-one] | 34.6 ± 2.74% |  |  |  |  |  |
| 5.57 ± 0.6 µM | 6.86 ± 0.18 µM | 5.4 ± 0.63 µM | 3.35 ± 0.93 µM |  |  |  |  |  | O=c1c(O)c(-c2ccc(-c3ccccc3)cc2)oc2cc(O)cc(O)c12 [8d, 2-[(1,1′-Biphenyl)-4-yl]-3,5,7-trihydroxy-4H-chromen-4-one] | 34.4 ± 3.67% |  |  |  |  |  |

Reference: article PMC4091967 (International Journal of Oncology, 2014)
